From publication PMC6682138 (ACS Omega, 2019) come the findings set out here.

The experiment relates to A549 cells. Kind of experiment: MTT cytotoxicity assay, A549. It counts as cell-based, human. Conditions: read-out: IC50 A549, 24 h incubation. The procedure, abridged: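 MTT assay. Cells seeded at 2 × 10^4 per well. A549 and HeLa S3 were maintained in DMEM with 10% FBS, 2 mM L-glutamine and antibiotics at 37 °C, 5% CO2. Test compound in DMSO (0.5%) applied at 100–3.125 μM for 24 h. After a PBS wash, cells received fresh DMEM with MTT (5 mg/mL) for 3–4 h in the dark. DMSO was added and absorbance read at 570 nm. Inhibition % = (A−B)/A × 100 versus untreated control, and IC50 taken from viability–concentration curves.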

Turning to `N.N.[Cl][Pt][Cl]` [cisplatin, reference compound], the IC50 was 18 ± 3.1 µM.
